Peptide text beside a SMILES is read from it. * marks the point of attachment. Cbz = O=C(OCc1ccccc1)*
Legend:
Purified 26S proteasome = Purified 26S proteasome (Homo sapiens, UniProt P20618+P28074); assay: Cleavage of Suc-LLVY-AMC by purified 26S proteasome; type: biochemical
HEK-293T cells = assay: Cell viability of HEK-293T cells; type: cell-based; conditions: concentration of 100 μM
Procedure, shortened: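 HEK-293T cells were tested alongside multiple myeloma lines after exposure to test peptoids. Viability was read as fluorescence (RFU).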

HEK293-T cells = assay: Anti-Ub Western blot of poly-ubiquitin conjugates in HEK293-T cells; type: cell-based; conditions: relative to vehicle-treated cells
Rpn13 [1] = target: T1, Rpn13 (Homo sapiens, UniProt Q16186); conditions: assay not described; cited from earlier work
T1 sequence (Q16186 whole entry): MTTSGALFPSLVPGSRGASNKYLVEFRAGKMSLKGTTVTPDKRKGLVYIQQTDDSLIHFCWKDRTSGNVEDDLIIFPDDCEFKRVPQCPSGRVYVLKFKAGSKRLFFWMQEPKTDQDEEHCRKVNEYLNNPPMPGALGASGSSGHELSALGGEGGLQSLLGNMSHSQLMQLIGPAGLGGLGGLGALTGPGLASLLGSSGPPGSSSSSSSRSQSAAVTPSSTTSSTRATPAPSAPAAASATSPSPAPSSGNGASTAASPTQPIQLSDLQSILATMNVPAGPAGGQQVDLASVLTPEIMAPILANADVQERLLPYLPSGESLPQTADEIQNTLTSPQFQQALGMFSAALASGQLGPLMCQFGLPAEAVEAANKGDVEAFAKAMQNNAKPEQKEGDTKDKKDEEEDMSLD

Rpn13 [2] = target: T1, Rpn13; assay: FP competition against fluorescently labeled 11 bound to Rpn13; type: binding; conditions: increasing amounts of competitor
Procedure, shortened: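 Rpn13 pre-incubated with fluorescein-labelled test peptoid to form the complex, then challenged with increasing amounts of unlabelled competitor: either a covalent Rpn13 inhibitor reported to react at Cys88, or the unlabelled form of the same peptoid. Read-out is the change in fluorescence polarization.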

CC(C)C[C@H](NC(=O)[C@H](Cc1ccccc1)NC(=O)c1cnccn1)B(O)O [Bortezomib]
effect on hydrolysis of the fluorogenic peptide (fluorescence) (Purified 26S proteasome): dose-sensitive decrease of fluorescence

CC(C)C[C@@H](C=O)NC(=O)[C@H](CC(C)C)NC(=O)[C@H](CC(C)C)NC(=O)OCc1ccccc1 [MG-132] (Cbz-Leu-Leu-Leu-aldehyde)
cell death of HEK-293T cells at 100 μM (HEK-293T cells): no significant cell death | accumulation of ubiquitylated proteins (HEK293-T cells): accumulation of ubiquitylated proteins does occur

Cl.N[C@@H](Cc1ccccc1)C(=O)N1C/C(=C/c2ccc(Cl)c(Cl)c2)C(=O)/C(=C\c2ccc(Cl)c(Cl)c2)C1 [RA-190]
IC50 (Rpn13 [1]): 100 nM | competition of the fluorescently labeled 11-Rpn13 complex (FP signal) (Rpn13 [2]): insensitive

Source: article PMC4455945 (Journal of the American Chemical Society, 2015)
